Reference: ChEMBL document CHEMBL1140904, “Synthesis and analysis of novel glycerolipids for the treatment of metabolic syndrome” (J Med Chem, 2009)

Columns and labels:
Rattus norvegicus [1] = test: Effect on fatty acid composition in Wistar rat assessed as change in liver LCPUFA, n-6 level at dose equivalent to 250 umol of tetradecylthioacetic acid, po after 6 days; assay type: functional
Procedure, shortened: (§1)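 Male Wistar rats were gavaged once daily for 6 days with compound in 0.5% CMC at 85 or 250 µmol TTA-equivalent per animal. Controls received palmitic acid. Liver was homogenized in 0.25 M sucrose/10 mM HEPES pH 7.4/1 mM EDTA at 0-4 °C. Lipids were extracted with chloroform:methanol 2:1 and spiked with 21:0 internal standard. Fatty acids were BF3-methanol transesterified and quantified as wt%. Values are mean ± SD, n=5.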

Rattus norvegicus [2] = test: Effect on fatty acid composition in Wistar rat assessed as change in liver MUFA level at dose equivalent to 250 umol of tetradecylthioacetic acid, po after 6 days; assay type: functional; procedure, shortened: as §1
Rattus norvegicus [3] = test: Effect on fatty acid composition in Wistar rat assessed as change in plasma 18;2, n-6 level at dose equivalent to 85 umol of tetradecylthioacetic acid, po after 6 days; assay type: functional
Rattus norvegicus [4] = test: Effect on fatty acid composition in Wistar rat assessed as change in plasma saturated fatty acid level at dose equivalent to 85 umol of tetradecylthioacetic acid, po after 6 days; assay type: functional
Rattus norvegicus [5] = test: Effect on fatty acid composition in Wistar rat assessed as change in liver LCn-6/18:2 level at dose equivalent to 250 umol of tetradecylthioacetic acid, po after 6 days; assay type: functional; procedure, shortened: as §1
Rattus norvegicus [6] = test: Induction of PPAR-alpha-regulated HMG-CoA synthase activity in po dosed Wistar rat after 6 days; assay type: functional, organism-based
Procedure, shortened: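 Wistar rats were gavaged daily for 6 days at 85 or 250 µmol TTA-equivalent in 0.5% CMC, with palmitic acid controls. HMG-CoA synthase activity was assayed in the liver postnuclear fraction by the Clinkenbeard method. Mean ± SD, 5 rats/group.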

Rattus norvegicus [7] = test: Effect on fatty acid composition in Wistar rat assessed as change in liver saturated fatty acid level at dose equivalent to 85 umol of tetradecylthioacetic acid, po after 6 days; assay type: functional; procedure, shortened: as §1
Rattus norvegicus [8] = test: Decrease in plasma cholesterol level in po dosed Wistar rat after 6 days; assay type: functional, organism-based
Procedure, shortened: (§2)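 Male Wistar rats (170-210 g), housed in pairs with chow and water, were gavaged once daily for 6 days with test lipid in 0.5% (w/v) carboxymethylcellulose at 85 or 250 µmol TTA-equivalent per animal. Controls received palmitic acid in CMC. Plasma triacylglycerol and cholesterol were measured with an enzymatic kit, and liver levels were also determined. Values are mean ± SD, n=5 rats.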

Rattus norvegicus [9] = test: Effect on fatty acid composition in Wistar rat assessed as change in liver LCPUFA, n-6 level at dose equivalent to 85 umol of tetradecylthioacetic acid, po after 6 days; assay type: functional; procedure, shortened: as §1
Rattus norvegicus [10] = test: Effect on fatty acid composition in Wistar rat assessed as change in liver LCn-6/18:2 level at dose equivalent to 85 umol of tetradecylthioacetic acid, po after 6 days; assay type: functional; procedure, shortened: as §1
Rattus norvegicus [11] = test: Plasma concentration in Wistar rat assessed as tetradecylthioacetic acid at dose equivalent to 250 umol of tetradecylthioacetic acid, po after 6 days; assay type: ADME, organism-based; settings: in vivo, 144 h
Rattus norvegicus [12] = test: Effect on fatty acid composition in Wistar rat assessed as change in liver saturated fatty acid level at dose equivalent to 250 umol of tetradecylthioacetic acid, po after 6 days; assay type: functional; procedure, shortened: as §1
Rattus norvegicus [13] = test: Effect on fatty acid composition in Wistar rat assessed as change in plasma 18;2, n-6 level at dose equivalent to 250 umol of tetradecylthioacetic acid, po after 6 days; assay type: functional
Rattus norvegicus [14] = test: Effect on fatty acid composition in Wistar rat assessed as change in plasma LCPUFA, n-6 level at dose equivalent to 85 umol of tetradecylthioacetic acid, po after 6 days; assay type: functional
Rattus norvegicus [15] = test: Effect on fatty acid composition in Wistar rat assessed as change in liver MUFA level at dose equivalent to 85 umol of tetradecylthioacetic acid, po after 6 days; assay type: functional; procedure, shortened: as §1
Rattus norvegicus [16] = test: Effect on fatty acid composition in Wistar rat assessed as change in plasma LCPUFA, n-6 level at dose equivalent to 250 umol of tetradecylthioacetic acid, po after 6 days; assay type: functional
Rattus norvegicus [17] = test: Effect on fatty acid composition in Wistar rat assessed as change in liver PUFA level at dose equivalent to 250 umol of tetradecylthioacetic acid, po after 6 days; assay type: functional; procedure, shortened: as §1
Rattus norvegicus [18] = test: Plasma concentration in Wistar rat assessed as tetradecylthioacetic acid at dose equivalent to 85 umol of tetradecylthioacetic acid, po after 6 days; assay type: ADME, organism-based; settings: in vivo, 144 h
Rattus norvegicus [19] = test: Effect on fatty acid composition in Wistar rat assessed as change in plasma LCn-6/18:2 level at dose equivalent to 85 umol of tetradecylthioacetic acid, po after 6 days; assay type: functional
Rattus norvegicus [20] = test: Induction of PPAR-alpha-regulated fatty acyl-CoA oxidase activity in po dosed Wistar rat after 6 days; assay type: functional, organism-based
Procedure, shortened: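 Rats were dosed by gastric intubation for 6 days at 85 or 250 µmol TTA-equivalent in 0.5% CMC, with palmitic acid controls. Fatty acyl-CoA oxidase was measured in the liver postnuclear fraction by a coupled assay, following H2O2 production as the rise in dichlorofluorescein absorbance with palmitoyl-CoA. Mean ± SD, n=5.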

Rattus norvegicus [21] = test: Effect on fatty acid composition in Wistar rat assessed as change in plasma saturated fatty acid level at dose equivalent to 250 umol of tetradecylthioacetic acid, po after 6 days; assay type: functional
Rattus norvegicus [22] = test: Decrease in plasma triacylglycerol level in po dosed Wistar rat after 6 days; assay type: functional, organism-based; procedure, shortened: as §2
Liver = test: Drug concentration in Wistar rat liver assessed as tetradecylthioacetic acid at dose equivalent to 85 umol of tetradecylthioacetic acid, po after 6 days; assay type: ADME, organism-based; settings: in vivo, 144 h; procedure, shortened: as §1
Rattus norvegicus [23] = test: Increase in [1-14C]palmitoyl-CoA oxidation in po dosed Wistar rat liver homogenate after 6 days; assay type: functional, organism-based
Procedure, shortened: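 Rats were dosed by gastric intubation for 6 days with 85 or 250 µmol TTA-equivalent in 0.5% CMC, with palmitic acid controls. Liver was homogenized in 0.25 M sucrose, 10 mM HEPES pH 7.4, 1 mM EDTA at 0-4 °C. Palmitoyl-CoA oxidation was read as acid-soluble products from [1-14C]-palmitoyl-CoA in the postnuclear fraction. Mean ± SD, n=5.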

Rattus norvegicus [24] = test: Effect on fatty acid composition in Wistar rat assessed as change in plasma PUFA level at dose equivalent to 85 umol of tetradecylthioacetic acid, po after 6 days; assay type: functional
Rattus norvegicus [25] = test: Effect on fatty acid composition in Wistar rat assessed as change in liver 18;2, n-6 level at dose equivalent to 250 umol of tetradecylthioacetic acid, po after 6 days; assay type: functional; procedure, shortened: as §1
Rattus norvegicus [26] = test: Induction of PPAR-alpha-regulated CPT2 activity in po dosed Wistar rat after 6 days; assay type: functional, organism-based
Procedure, shortened: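 Wistar rats were dosed orally for 6 days (85 or 250 µmol TTA-equivalent in 0.5% CMC; palmitic acid controls). CPT-II activity was measured in the liver mitochondrial fraction, prepared from sucrose/HEPES pH 7.4/EDTA homogenate at 0-4 °C. Means ± SD from 5 rats per group.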

Rattus norvegicus [27] = test: Effect on fatty acid composition in Wistar rat assessed as change in plasma MUFA level at dose equivalent to 250 umol of tetradecylthioacetic acid, po after 6 days; assay type: functional
Rattus norvegicus [28] = test: Effect on fatty acid composition in Wistar rat assessed as change in plasma MUFA level at dose equivalent to 85 umol of tetradecylthioacetic acid, po after 6 days; assay type: functional
Rattus norvegicus [29] = test: Effect on fatty acid composition in Wistar rat assessed as change in plasma PUFA level at dose equivalent to 250 umol of tetradecylthioacetic acid, po after 6 days; assay type: functional
Rattus norvegicus [30] = test: Effect on fatty acid composition in Wistar rat assessed as change in liver 18;2, n-6 level at dose equivalent to 85 umol of tetradecylthioacetic acid, po after 6 days; assay type: functional; procedure, shortened: as §1
Rattus norvegicus [31] = test: Effect on fatty acid composition in Wistar rat assessed as change in liver PUFA level at dose equivalent to 85 umol of tetradecylthioacetic acid, po after 6 days; assay type: functional; procedure, shortened: as §1
Rattus norvegicus [32] = test: Effect on fatty acid composition in Wistar rat assessed as change in plasma LCn-6/18:2 level at dose equivalent to 250 umol of tetradecylthioacetic acid, po after 6 days; assay type: functional

CCCCCCCCCCCCCCSCC(=O)OCC(COC(=O)CSCCCCCCCCCCCCCC)OC(=O)CSCCCCCCCCCCCCCC [TRITETRADECYLTHIOACETYL GLYCEROL]
Activity (Rattus norvegicus [1]): 28.73%
Activity (Rattus norvegicus [2]): 15.91%
Activity (Rattus norvegicus [3]): 19.73%
Activity (Rattus norvegicus [4]): 36.21%
Activity (Rattus norvegicus [5]): 2.7%
Activity (Rattus norvegicus [6]): Dose-dependent effect
Activity (Rattus norvegicus [7]): 39.82%
Activity (Rattus norvegicus [8]): Dose-dependent effect
Activity (Rattus norvegicus [9]): 25.81%
Activity (Rattus norvegicus [10]): 2.3%
Drug uptake (Rattus norvegicus [11]): 1.49%
Activity (Rattus norvegicus [12]): 38.98%
Activity (Rattus norvegicus [13]): 18.25%
Activity (Rattus norvegicus [14]): 19.08%
Activity (Rattus norvegicus [15]): 17.27%
Activity (Rattus norvegicus [16]): 22.24%
Activity (Rattus norvegicus [17]): 4.97%
Drug uptake (Rattus norvegicus [18]): 0.51%
Activity (Rattus norvegicus [19]): 0.98%
Activity (Rattus norvegicus [20]): Dose-dependent effect
Activity (Rattus norvegicus [21]): 34.67%
Activity (Rattus norvegicus [22]): Dose-dependent effect
Drug uptake (Liver): 0.69%
Drug uptake (Liver; in the assay text read “equivalent to 250 umol” for “equivalent to 85 umol”): 2.04%
Activity (Rattus norvegicus [23]): Dose-dependent effect
Activity (Rattus norvegicus [24]): 2.35%
Activity (Rattus norvegicus [25]): 10.7%
Activity (Rattus norvegicus [26]): Dose-dependent effect
Activity (Rattus norvegicus [27]): 21.63%
Activity (Rattus norvegicus [28]): 21.8%
Activity (Rattus norvegicus [29]): 2.29%
Activity (Rattus norvegicus [30]): 11.28%
Activity (Rattus norvegicus [31]): 5.18%
Activity (Rattus norvegicus [32]): 1.22%
